The results in this text go back to PubChem BioAssay AID504382 (The Scripps Research Institute Molecular Screening Center, 2011).

Screen size: about 2,500 compounds; about 460 (18%) were called active.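 Rule for the calls: active = mean activation above a cutoff of low control average plus 3 SD from the earlier screen (cut at about 12% in these data); inactive = the rest.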 The list is a sample of the results.

A short description of the experiment: compound fluorescence interference without thin filaments, confirmation, artefact control for cardiac RTF calcium sensitizer project, biochemical (AID 504382). The conditions noted are these: IANBD fluorescence interference counterscreen, buffer, EC20 Ca2+; at 7.2 µM; hits give high values; scaled: EC20 calcium 0, EC100 calcium 100. The essentials:
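Medium: MOPS buffer, 190 mM, with KCl, MgCl2, EGTA, NTA, DTT, pH 7.20; Dosing: one dose of 7.2 µM, 0.7% DMSO; Probe or stimulus: calcium at EC20 level, 0.472 mM final; Incubation: 15 min, 25 °C; Evaluation: compound fluorescence interference relative to control well signal range; Signal: fluorescence, 480/540 nm.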
(The purpose of a counterscreen is to sort out artefacts and off-target activity.)
For `O=C(C1=NN(c2ccccc2)C2C(=O)N(c3ccccc3)C(=O)C12)c1ccccc1` (stereo unspecified), the fluorescence artifact activation is -0.1% (inactive). On to `COC(=O)Cn1cc(/C=C/c2cc[n+](C)cc2)c2ccccc21`, for which the fluorescence artifact activation is 1.9% (inactive). For `Cc1occc1C(=O)Nc1cccc([N+](=O)[O-])c1`, the fluorescence artifact activation was 11.4% (inactive).

For the compound `COc1cccc2c1OC1(C)CC2NC(=O)N1Cc1ccccc1` (stereo unspecified), the fluorescence artifact activation is 1.11% (inactive).

For the compound `O=C(/C=C/c1ccccc1)N/C(=C/c1ccccc1)C(=O)NCCCO`, the fluorescence artifact activation was 0.08% (inactive). As for `O=C1c2ccccc2-c2onc3c(N4CCN(CCO)CC4)cc(N4CCN(C(=O)c5ccco5)CC4)c1c23`, the fluorescence artifact activation is 0.06% (inactive). For `COc1ccc(/C=c2\s/c(=C/C(=O)c3ccc(C)cc3)[nH]c2=O)cc1OC`, the fluorescence artifact activation is 0.04% (inactive). The same measure for `CCCCC(=O)Nc1ccc(C(=O)Nc2ccc(OC)cc2[N+](=O)[O-])cc1`: 2.86% (inactive); for `CCCN(CCC)S(=O)(=O)c1ccc(C(=O)OCCN2C(=O)c3cccc4c(N5CCOCC5)ccc(c34)C2=O)cc1`: 4.63% (inactive). As to `CCOC(=O)c1c(NCC(C)C)c2ccccc2[nH]c1=O`, the fluorescence artifact activation is 39.3% (active).

Consider `CC(=O)N1CCCc2cc(S(=O)(=O)N3CCCC(C(=O)Nc4cccc(C)c4)C3)ccc21` (stereo unspecified), for which the fluorescence artifact activation was 0.1% (inactive). For `CC(C)(CN1CCc2ccccc2C1)NS(=O)(=O)c1ccc(Cl)cc1`, the fluorescence artifact activation is 0.2% (inactive). The same measure for `O=C(Cn1cnc2ccccc2c1=O)c1ccc(Br)cc1`: 102% (active); for `Cc1cc[n+](-c2[nH]c(=O)sc2/C=N/N=C(\[O-])c2ccccc2)cc1C`: 3.62% (inactive); for `Cc1cc(/C=C2/NC(=O)N(Cc3ccccc3F)C2=O)c(C)n1C`: 5.71% (inactive). For `COc1ccccc1Nc1nc(N2CCOCC2)nc(N2CCOCC2)n1`, the fluorescence artifact activation was 0% (inactive). For `O=C(CN1CCN(c2ccccc2)CC1)Nc1cccc(C(F)(F)F)c1`, the fluorescence artifact activation is 0.02% (inactive).

For the compound `N#CC1=C(N)OC2=C(CC/C2=C\c2ccccc2Cl)C1c1ccccc1Cl` (stereo unspecified), the fluorescence artifact activation is 125% (active). The same measure for `Cc1cccn2c(=O)c3cc(C#N)c(=NC(=O)c4cccs4)n(CCCOC(C)C)c3nc12`: -0.06% (inactive); for `COc1ccc(Sc2ccc(-c3nc4cnccn4c3NC3CCCCC3)cc2OC)cc1`: 0.04% (inactive); for `CCOC(=O)c1cccc(NC(=O)CSc2nc(N)cc(N)n2)c1`: -0.04% (inactive). Regarding `CN1CCC[C@@H]1CCNC(=O)c1cccc2c1C(=O)c1ccc(N3CCCC3)cc1S2(=O)=O`, the fluorescence artifact activation is -0.09% (inactive). For `COc1ncnc2c1N=C1CC(C)(C)CC(N)=C1S2`, the fluorescence artifact activation was 17.8% (active). With `COc1ccccc1NCC(=O)NC(=O)NC1CCCCC1`, the fluorescence artifact activation was 0.02% (inactive). The same measure for `O=c1[nH]c2ccccc2nc1/C=C(\O)c1cccs1`: 1.76% (inactive); for `N#CCC(=O)N/N=C/c1ccc(N2N=C(c3ccccc3)CC2c2ccccc2)cc1` (stereo unspecified): -0.02% (inactive); for `CC(=O)Nc1ccc(Nc2c3c4c(cccc4n(C)c2=O)C(=O)c2ccccc2-3)cc1`: 5.51% (inactive). `CCOc1cc(/C=C(\C#N)c2nc(-c3cccs3)c(NC(C)=O)s2)ccc1O`: the fluorescence artifact activation is -0.03% (inactive). Take `CCOC(=O)/C(=C/C=C1\Sc2ccccc2N1CC)C(C)=O`: the fluorescence artifact activation is 51.3% (active). Consider `CCOc1ccc(NC(=O)COC(=O)CCN2C(=O)C3CC=CCC3C2=O)cc1OCC` (stereo unspecified), for which the fluorescence artifact activation is 0.5% (inactive). The same measure for `Fc1ccc(C2=CC(c3ccc(Br)o3)n3ncnc3N2)cc1` (stereo unspecified): 0.34% (inactive); for `CN1C(=O)/C(=C\c2ccc(N(C)C)cc2)OC1=S`: 57.7% (active); for `COc1ccc(C2c3ccc(O)cc3Oc3ncn(Cc4ccco4)c(=N)c32)cc1` (stereo unspecified): 0.14% (inactive). As for `CCCNC(=O)Cn1c(=O)/c(=C\c2ccc(-c3ccc([N+](=O)[O-])cc3)o2)s/c1=C\C(=O)C(C)(C)C`, the fluorescence artifact activation is 8.2% (inactive). In the case of `CN(C)c1ccc(/C=C2\N=C(C(C)(C)C)OC2=O)cc1`, the fluorescence artifact activation is 0.15% (inactive). `Nc1nc(SCc2cccc(Br)c2)n[nH]1`: the fluorescence artifact activation was 0.03% (inactive). As for `O=C1c2cccc3c(N4CCCCC4)ccc(c23)C(=O)N1CCO`, the fluorescence artifact activation is 42.3% (active). As to `O=c1[nH]c2ccc(N=Cc3c(O)ccc4cc(Br)ccc34)cc2[nH]1`, the fluorescence artifact activation was -0.04% (inactive). As for `C[C@H](O)C(=O)C1=Nc2c(nc(N)[nH]c2=O)NC1`, the fluorescence artifact activation is 0.04% (inactive). The same measure for `COc1ccc(-n2c(O)c(/C=N/NS(=O)(=O)c3cc(C)ccc3C)c3ccccc3c2=O)cc1OC`: 0.84% (inactive); for `CCC(C)n1ncn(-c2ccc(N3CCN(c4ccc(OCC5COC(Cn6cncn6)(c6ccc(Cl)cc6Cl)O5)cc4)CC3)cc2)c1=O` (stereo unspecified): 121% (active).

Take `CCOCCc1nnc(NC(=O)COC)s1`: the fluorescence artifact activation was 0.06% (inactive).

For `Cc1cc(C)c(C(N)=O)c(Nc2ccc(F)cc2)n1`, the fluorescence artifact activation is 0.09% (inactive). `Nc1c(C(=O)c2ccc(Cl)cc2)sc2nsc(SCCN3CCOCC3)c12`: the fluorescence artifact activation is 0.08% (inactive).

On to `COC(=O)C1C2CC3c4[nH]c5cc(OC)ccc5c4CCN3CC2CC(OC(=O)CC(C)=O)C1OC` (stereo unspecified), for which the fluorescence artifact activation was 0.13% (inactive).

Consider `CCn1c(C(C)NC(C)=O)nc2ccccc21` (stereo unspecified), for which the fluorescence artifact activation is 2.7% (inactive). Take `Cn1ncc2c(O/N=C(\N)c3ccc(C(F)(F)F)cc3)ncnc21`: the fluorescence artifact activation is 18.5% (active). As to `CCOc1ccccc1C(=O)NN1C(=O)CCC1=O`, the fluorescence artifact activation is 3.75% (inactive). On to `COc1cc(-c2c(-c3ccc4c(c3)OCO4)noc2C)ccc1F`, for which the fluorescence artifact activation was 6.28% (inactive). Turning to `N=C1/C(=C\c2coc3ccccc3c2=O)C(=O)N=C2SC(c3ccncc3)=NN12`, the fluorescence artifact activation is 7.67% (inactive). For the compound `CSc1nnc(N(CCC#N)CCC#N)s1`, the fluorescence artifact activation was 11.2% (inactive). The same measure for `Cc1ccc(CNC(=O)CCS(=O)(=O)c2cc3c(cc2C)NC(=O)CO3)cc1`: 0.29% (inactive). `Oc1ccc2ccc3cccc[n+]3c2c1`: the fluorescence artifact activation was 12.9% (active). `CCN(CC)S(=O)(=O)c1ccc2c(c1)nc(CCC(=O)Nc1ccc3c(c1)OCO3)n2C`: the fluorescence artifact activation is 0.09% (inactive). With `N#C/C(=C/c1ccc(N2CCCCC2)o1)C(=O)NCCc1c[nH]c2ccccc12`, the fluorescence artifact activation was 12.8% (active).

As to `COc1ccc(OC)c(/C=C2/Sc3ccccc3C2=O)c1`, the fluorescence artifact activation is 0.05% (inactive).

As to `O=C(Nc1ccc(Br)cc1)c1ccc(Br)c(S(=O)(=O)Nc2cccnc2)c1`, the fluorescence artifact activation was 4.66% (inactive). The same measure for `Cc1ccccc1NS(=O)(=O)c1ccc(OCC(=O)N2CCCCC2)cc1`: -0.04% (inactive). Consider `O=c1oc2c3c4c(cc2c(C(F)(F)F)c1CCN1CCOCC1)CCCN4CCC3`, for which the fluorescence artifact activation was -0.03% (inactive). For `CCN1/C(=C\c2ccc3ccccc3[n+]2CC)Sc2cc(C)ccc21`, the fluorescence artifact activation was 20.2% (active). Take `Cc1cc2cc(C=C(C#N)C#N)c(Cl)nc2cc1C`: the fluorescence artifact activation is -0.03% (inactive).
